Screens: PubChem BioAssay, several laboratories
NTR1 agonist – agonists of human neurotensin receptor NTR1 | NTR1-U2OS beta-arrestin-GFP spot imaging, agonist mode | activation, % at 20 µM | 0.17% of 330,000 active | AID 493036;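 active = activation at or above 40% of the spot to cytoplasm intensity ratio, with at least 20 cells analyzed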;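 note: 0% = DMSO without peptide and 100% = 100 nM NTR1 peptide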
MC4R antag cAMP – antagonists of human melanocortin 4 receptor (MC4R); 0.48% of 360,000 active; inhibition, % at 6.5 µM; MC4R-expressing cells, MTII-stimulated cAMP, LANCE TR-FRET; P32245;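 active = inhibition above its plate's cutoff, the mean of tested wells on that plate plus 3 SD, cut at about 29% in these data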;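 note: 0% = Melanotan II alone and 100% = Melanotan II plus saturating MCL0020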
Target sequence (P32245 whole entry, looked up): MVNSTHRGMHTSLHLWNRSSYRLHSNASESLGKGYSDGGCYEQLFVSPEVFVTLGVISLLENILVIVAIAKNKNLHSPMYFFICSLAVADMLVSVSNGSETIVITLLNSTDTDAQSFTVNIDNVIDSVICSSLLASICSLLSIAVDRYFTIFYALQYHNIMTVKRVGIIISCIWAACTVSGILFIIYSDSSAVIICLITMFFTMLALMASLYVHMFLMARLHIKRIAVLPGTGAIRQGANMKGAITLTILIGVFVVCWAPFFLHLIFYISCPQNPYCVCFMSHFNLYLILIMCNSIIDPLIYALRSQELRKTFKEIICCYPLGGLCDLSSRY
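System – human MC4R-expressing U2OS cells · Also added – Melanotan II · Dosing – one concentration, 6.5 µM nominal · Timing – 30-min compound, 1-h challenge, 1-h detection, room temperature · Measured by – Eu-cAMP/anti-cAMP TR-FRET, emission 671 nm · Replicates – singlicate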
Rev-erbA mod – modulators of human Rev-erb alpha DNA binding. AID 1259318. activity, % at 10 µM. Rev-erbα–FITC-DNA binding, fluorescence polarization, 90 min. 0.79% of 370,000 active. P20393;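 active = activity above about 14%, limit read from the data; passing the limit was not always enough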;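 note: 0% = DMSO wells with 35 nM protein and 100% = DMSO wells with 750 nM protein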
MC4R ag barr – activates human MC4R beta-arrestin recruitment; activation, % at 8.9 µM; P32245; 0.98% of 360,000 active; U2OS MC4R beta-arrestin complementation, luminescence; percent of melanotan II response, DMSO zero;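 active = activation above a per-plate cutoff, the mean activation of sample wells on that plate plus 3 SD, cut at about 8% in these data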
PG9 binder – small molecules binding HIV-1 gp120 antibody PG9; TR-FRET gp120-PG9 antibody binding; inhibition, % at 6.7 µM; 0.43% of 360,000 active; in the data active = inhibition above about 8.5%
* = called active by the depositor; . = no result shown. The list is not random: actives were taken first. Their share in the collection is about 2.5%.

SMILES	NTR1 agonist	MC4R antag cAMP	Rev-erbA mod	MC4R ag barr	PG9 binder
COc1ccc(S[C@]2(C(=O)N(C)C)CC(=O)N(C(=O)c3ccccc3)[C@@H]2c2ccc(OC)cc2)cc1	.	.	0	.	.
Cc1cccc(Cn2cc(SCC(=O)Nc3nccs3)c3ccccc32)c1	3	-6	0	8.7*	-34
O=C(CCCOc1ccccc1)Nc1ccc(Br)cc1	-4	6	-4	8.6*	-2
O=C1/C(=C/c2cccc([N+](=O)[O-])c2)CCc2ccccc21	9	-6	-3	2	-2
O=C(N/N=C/c1sc(=O)n(Cc2ccc(Br)cc2)c1Cl)c1ccco1	15	0	-17	26*	-1
Cc1ccc(S(=O)(=O)N/N=C/c2ccc(OC3CSC3)cc2)cc1	7	-3	0	9.5*	0
O=C(NCCc1ccccc1)OCc1cn(Cc2ccc(Cl)cc2)nn1	.	.	-2	.	.
Cc1cccc(NC(=O)c2cc(NC(=O)c3ccco3)ccc2N2CCCCC2)c1	14	6	10	2	.
CC(=O)Nc1ccc(S(=O)(=O)Nc2ccc([N+](=O)[O-])cc2)cc1	.	.	2	.	.
CC(C)C[C@H](NC(=O)OC(C)(C)C)c1nnc(SCC(=O)Nc2ccc(Br)cc2)o1	11	2	1	8.3*	-3
CCOC(=O)C1=CCN(S(=O)(=O)c2ccc(Br)cc2)C1c1cccc(Cl)c1 (stereo unspecified)	.	.	-3	.	-1
O=C(CSc1nc2cc(Cl)ccc2o1)Nc1ccc(N2CCOCC2)cc1	-1	-3	2	19*	.
O=[N+]([O-])/C=C/c1c(OCc2ccccc2)ccc2ccccc12	61*	12	.	2	.
Cc1cc(NC(=O)COc2cc(F)cc(F)c2)n(-c2ccccc2)n1	.	.	1	.	.
CCCOc1ccc(/C=C/C(=O)Nc2ccc([N+](=O)[O-])cc2C)cc1OC	7	7	-1	12*	-1
CCC(C)(C)c1ccc(Oc2cccc(C(=O)O)c2)cc1	0	11	-1	-2	-1
O=C(CNC(=O)/C(=C\c1ccc(F)cc1)NC(=O)c1ccccc1)OCc1ccccc1	9	44*	1	0	0
COC(=O)C1CN(Cc2ccc(F)cc2)CCS(=O)(=O)N1Cc1ccc(OC)cc1 (stereo unspecified)	.	.	3	.	.
C[C@H]1COc2cccc(N3CCCC3)c2S(=O)(=O)N1	.	.	-5	.	0
CC(=O)N[C@@H]1C[C@@H]2O[C@H](CO)CC[C@@H]2O[C@@H]1CCc1ccc(C#CC2(O)CCCC2)cc1	.	.	-1	.	.
CCCCCn1nnnc1C1(C)CSCC(=O)N1Cc1ccco1 (stereo unspecified)	.	.	8	.	.
CCCOc1ccc(/C(O)=C2\C(=O)C(=O)N(CCCOC)C23C(=O)N(C)c2ccccc23)cc1 (stereo unspecified)	1	6	0	0	11*
CCOC(=O)c1c(NC(=O)CSc2nnc(-c3ccc(C)cc3)o2)sc(C(C)=O)c1C	0	-6	10	-1	-1
COCCN(CCOC)S(=O)(=O)c1ccc(C(=O)Nc2nc(-c3ccccc3)c(C(=O)c3ccccc3)s2)cc1	2	5	2	-2	-2
CCn1nc(C(=O)Nc2ccc(C)c(C)c2)c(Cl)c1Cl	0	3	1	8.7*	1
SMILES	NTR1 agonist	MC4R antag cAMP	Rev-erbA mod	MC4R ag barr	PG9 binder
CC1CCN(c2ccc(NC(=O)c3ccc([N+](=O)[O-])o3)cc2)CC1	42*	5	-9	3	-2
Cc1ccc(Cn2cc(CN3[C@H](C)COc4cc(Br)ccc4S3(=O)=O)nn2)cc1	.	.	1	.	.
O=C(Nc1ccc(Cl)cc1)C1CCCN1S(=O)(=O)c1cccc2cccnc12 (stereo unspecified)	.	.	-3	.	.
Nc1nc(Cl)nc2c1ncn2[C@@H]1O[C@H](CO)[C@@H](O)[C@@H]1F	.	.	0	.	.
COC(=O)[C@]12C[C@H](CC(=O)NCCCN3CCCC3=O)C(=O)N(Cc3ccc(Cl)cc3Cl)C1=C[C@H](COCc1ccccc1)O[C@@H]2C	.	.	-9	.	.
Cc1ccc(S(=O)(=O)N2CCC(=O)N(CCOCc3cccc(F)c3)CC2)cc1	-3	1	3	8.4*	-2
Cc1cc(C)c(S(=O)(=O)/N=C2/C=C(Sc3ncn[nH]3)C(=O)c3ccccc32)cc1C	.	62*	10	-4	0
O=C(CNc1ccccc1OC(F)F)N1CCc2ccccc21	1	-1	1	8.3*	-3
c1ccc(CC(Nc2cccnc2)c2ccccc2)cc1 (stereo unspecified)	.	.	4	.	1
COc1ccc(NC(=O)CSc2nnc(-c3cccs3)o2)cc1Cl	.	.	0	.	.
CN1C(=O)c2cccc3c(Cl)ccc(c23)C1=O	3	-3	5	3	-1
COC(=O)C1=C(C)N(Cc2ccccc2)C(=NCCc2c[nH]c3ccccc23)N[C@H]1c1cccc(C(F)(F)F)c1	17	11	.	33*	.
Fc1ccccc1Cn1ccc2ccc(-c3ccc4ccn(Cc5ccccc5F)c4c3)cc21	.	.	1	.	.
CCC1Cc2c(nc(N)c3c(N)nc(N4CCOCC4)c(C#N)c23)O1 (stereo unspecified)	1	8	-9	2	-1
O=C(O)CN1C(c2ccccc2O)Nc2ccc(Br)cc2C1c1ccccc1 (stereo unspecified)	-1	1	-4	-2	0
CCOC(=O)C1=C(C)N=c2s/c(=C/c3ccc(OCC(=O)O)cc3)c(=O)n2C1c1ccc(SC)cc1 (stereo unspecified)	5	22	.	-2	.
COc1cc(/C=N\NC(=O)c2ccc(-c3ccccc3)cc2)ccc1OCC(N)=O	14	3	8	26*	-2
c1nc(NCC2CCCCO2)c2cc(-c3ccc4c(c3)OCO4)ccc2n1 (stereo unspecified)	.	.	-3	.	.
Cc1ccccc1NC1=C/C(=N\S(=O)(=O)c2cccs2)c2ccccc2C1=O	40*	-16	-5	-1	-5
Cc1cccc(-n2c(CCc3ccccc3)nnc2SCC(=O)c2ccccc2)c1	12	7	2	8.3*	0
Cc1c(NC(=O)CN2C(=O)NC(C)(c3ccccc3)C2=O)c(=O)n(-c2ccccc2)n1C (stereo unspecified)	0	29*	1	0	-3
CCCCCCC(=O)NC1CCCCN(Cc2ccc(C)cc2)C1=O (stereo unspecified)	.	.	-1	.	.
Cc1ccc(C(=O)NC(=S)NCC(=O)c2ccccc2)cc1	2	-6	4	11*	2
Cc1ccc(NC(=O)[C@@H](Cc2ccccc2)NC(=O)[C@H]2O[C@@H](n3ccc(=O)[nH]c3=O)[C@H](O)[C@@H]2O)cc1C	.	.	-3	.	0
O=C1CC2c3cc(Br)ccc3CCN2C(=O)CN1Cc1ccccc1 (stereo unspecified)	.	.	3	.	1
O=C(N/N=C/c1ccncc1)c1cccc(NC(=O)c2ccc(Cl)cc2)c1	3	-7	-10	-2	-3
